Type in all cases: functional, cell-based
Experiment [1] has as its target T1, Urotensin-2 receptor (Homo sapiens) (UniProt Q9UKP6).
T1 sequence (whole entry): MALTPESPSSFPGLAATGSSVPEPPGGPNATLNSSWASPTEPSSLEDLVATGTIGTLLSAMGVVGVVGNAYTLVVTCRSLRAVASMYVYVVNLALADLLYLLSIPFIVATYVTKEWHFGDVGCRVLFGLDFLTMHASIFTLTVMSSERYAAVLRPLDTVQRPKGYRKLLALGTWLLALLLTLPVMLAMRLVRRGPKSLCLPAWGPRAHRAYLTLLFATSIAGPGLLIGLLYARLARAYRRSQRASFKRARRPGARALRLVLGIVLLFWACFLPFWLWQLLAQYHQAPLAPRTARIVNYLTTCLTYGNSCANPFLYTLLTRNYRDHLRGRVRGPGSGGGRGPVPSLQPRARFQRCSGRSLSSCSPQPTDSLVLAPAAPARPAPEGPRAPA
Description: Agonist activity against human urotensin 2 receptor expressed in […] cells assessed as beta-galactosidase activity after 5 days by R-SAT assay relative to Urotensin-2. The method, boiled down:
(§1)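 R-SAT in NIH-3T3 cells grown to 80% confluence in DMEM with 10% bovine calf serum, then transfected for 18 h with human UII receptor plus a β-galactosidase marker. Cells were frozen and thawed into DMEM with 0.4% calf serum and 30% UltraCulture, then incubated with compound for 5 days in 5% CO₂. Reporter read at 420 nm. Eight doses in triplicate, 2–5 EC₅₀ determinations, reported as mean ± SD; efficacy normalized to UII = 100%.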

The next experiment has as its target T2, Urotensin-2 receptor (Homo sapiens, UniProt Q9UKP6).
T2 sequence (Q9UKP6 whole entry): T1 sequence (whole entry)
Description: (§2) Agonist activity against human urotensin 2 receptor expressed in […] cells assessed as beta-galactosidase activity after 5 days by R-SAT assay. The method, boiled down: as §1

In experiment [2] the target is T1, Urotensin-2 receptor (Homo sapiens). The description is as §2. The essentials: as §1
Experiment [3] has as its target Somatostatin receptor type 4 (Homo sapiens) (UniProt P31391). Description: Agonist activity against human SST4 receptor expressed in […] cells assessed as beta-galactosidase activity at 3 uM after 5 days by R-SAT assay.
Experiment [4] concerns the target Somatostatin receptor type 1 (Homo sapiens) (UniProt P30872). The experiment can be described thus: Agonist activity against human SST1 receptor expressed in […] cells assessed as beta-galactosidase activity at 3 uM after 5 days by R-SAT assay.

Active and inactive are the calls of the source. The calls are words filed in the database; no cut-off is given here.

The values that follow come from ChEMBL document CHEMBL1177636, “Optimization of isochromanone based urotensin II receptor agonists” (Bioorg Med Chem, 2010).

Sequence of Somatostatin receptor type 4 (Homo sapiens) (P31391 whole entry): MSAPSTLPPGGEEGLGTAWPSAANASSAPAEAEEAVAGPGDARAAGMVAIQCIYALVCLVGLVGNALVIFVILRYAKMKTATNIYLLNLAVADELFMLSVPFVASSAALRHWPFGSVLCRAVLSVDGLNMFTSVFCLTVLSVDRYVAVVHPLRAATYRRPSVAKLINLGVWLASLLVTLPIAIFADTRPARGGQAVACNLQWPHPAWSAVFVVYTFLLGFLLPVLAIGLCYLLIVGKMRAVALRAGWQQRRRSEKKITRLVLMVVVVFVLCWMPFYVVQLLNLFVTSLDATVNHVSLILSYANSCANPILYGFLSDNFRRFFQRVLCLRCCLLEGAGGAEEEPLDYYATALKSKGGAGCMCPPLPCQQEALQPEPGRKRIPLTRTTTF
Sequence of Somatostatin receptor type 1 (Homo sapiens) (P30872 whole entry): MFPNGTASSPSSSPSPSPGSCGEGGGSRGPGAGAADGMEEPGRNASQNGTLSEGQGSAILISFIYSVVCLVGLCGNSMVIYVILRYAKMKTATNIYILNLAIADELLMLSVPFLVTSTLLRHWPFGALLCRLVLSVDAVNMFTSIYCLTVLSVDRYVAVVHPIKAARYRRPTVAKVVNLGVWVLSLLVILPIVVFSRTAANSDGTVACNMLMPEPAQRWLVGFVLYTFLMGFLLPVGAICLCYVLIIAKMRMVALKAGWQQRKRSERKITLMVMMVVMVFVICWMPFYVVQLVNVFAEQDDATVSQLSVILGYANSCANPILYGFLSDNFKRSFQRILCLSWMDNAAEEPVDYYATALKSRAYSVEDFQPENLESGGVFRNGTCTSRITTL

Regarding `CN(C)CCC1(c2ccc(Cl)c(Cl)c2)Cc2ccccc2C(=O)O1` (stereo unspecified), the Efficacy in experiment [1] was determined as 172%. Also, the half-maximal effective concentration (EC50) at Urotensin-2 receptor was 676 nM.
Consider `Cc1cc2c(cc1C)C(=O)OC(CCN(C)C)(c1ccc3ccccc3c1)C2` (stereo unspecified), for which the Efficacy in experiment [1] turned out to be 126%. For the same molecule, the half-maximal effective concentration (EC50) on Urotensin-2 receptor is 148 nM.
As for `CN(C)CCC1(c2ccc(Cl)cc2)Cc2ccccc2C(=O)N1C` (stereo unspecified), the Efficacy in experiment [1] is 152%. Also, the half-maximal effective concentration (EC50) on Urotensin-2 receptor was 2290 nM.
Taken in the same sequence, the figures for `C=CCN(CC=C)c1cccc(C2(CCN(C)C)Cc3ccccc3C(=O)O2)c1` (stereo unspecified) were 55% and 2400 nM.
Taken in the same sequence, the figures for `COc1cc(OC)cc(C2(CCN(C)C)Cc3cc(C)c(C)cc3C(=O)O2)c1` (stereo unspecified) were 156% and 5250 nM.
For `COc1cccc(C2(CCN(C)C)Cc3cc(C)c(C)cc3C(=O)O2)c1` (stereo unspecified), in that order: 149% and 2880 nM.
Consider `CN(C)CCC1(c2ccc(-c3ccccc3)cc2)Cc2ccccc2C(=O)O1` (stereo unspecified), for which the Efficacy entry in experiment [1] is “inactive”. Moreover, the pEC50 entry in experiment [2] was “inactive”.
Take `C=CCN(C)CCC1(c2ccc(Cl)cc2)Cc2ccccc2C(=O)O1` (stereo unspecified): the Efficacy in experiment [1] turned out to be 77%. For the same molecule, the EC50 at Urotensin-2 receptor is 4170 nM.
On to `CN(C)CCC1(c2ccc(Cl)cc2)Cc2ccc3ccccc3c2C(=O)O1` (stereo unspecified), for which the Efficacy in experiment [1] amounted to 124%. Further, the EC50 at Urotensin-2 receptor is 1150 nM.
For `CN(C)CCC1(c2ccc(C#Cc3ccccc3)cc2)Cc2ccccc2C(=O)O1` (stereo unspecified), the Efficacy entry in experiment [1] was “inactive”. For the same molecule, the pEC50 result in experiment [2] was “inactive”.
In the case of `CN(C)CCC1(c2cccc(Br)c2)Cc2ccccc2C(=O)O1` (stereo unspecified), in experiment [1], the Efficacy is 68%. Moreover, the concentration for a half-maximal effect (EC50) on Urotensin-2 receptor was 2950 nM.
Taken in the same sequence, the figures for `CN(C)CCC1(c2ccc(Cl)cc2)Cc2ccccc2CO1` (stereo unspecified) were 110% and 501 nM.
`COc1ccc2c(c1C)CC(CCN(C)C)(c1ccc(Cl)cc1)OC2=O` (stereo unspecified): the Efficacy in experiment [1] amounted to 118%. In addition, the EC50 at Urotensin-2 receptor was 1740 nM.
For `C[N+](C)(C)CCC1(c2ccc(Cl)cc2)Cc2ccccc2C(=O)O1` (stereo unspecified), in that order: 118% and 3800 nM.
Taken in the same sequence, the figures for `Cc1cc2c(cc1C)CC(CCN(C)C)(c1ccc(Cl)cc1)OC2` (stereo unspecified) were 47% and 692 nM.
Taken in the same sequence, the figures for `CNCCC1(c2ccc(Cl)cc2)Cc2ccccc2C(=O)O1` (stereo unspecified) were 46% and 1950 nM.
For the molecule `COc1cccc2c1CC(CCN(C)C)(c1ccc(Cl)cc1)N(C)C2=O` (stereo unspecified), the Efficacy in experiment [1] was determined as 151%. Moreover, the EC50 at Urotensin-2 receptor is 1170 nM.
For the molecule `Cc1cc2c(cc1C)C(=O)OC(CCN(C)C)(c1ccc(Cl)c(Cl)c1)C2` (stereo unspecified), in experiment [3], the Activity is 31%. In experiment [1], the Efficacy stood at 98%. For the same molecule, the outcome in experiment [4] was inactive. Besides, the EC50 at Urotensin-2 receptor was 51.3 nM.
`CN(C)CCC1(c2ccc(Oc3ccccc3)cc2)Cc2ccccc2C(=O)O1` (stereo unspecified): the Efficacy in experiment [1] was determined as 54%. The EC50 on Urotensin-2 receptor is 1150 nM.
As to `C=CCN(CC=C)c1ccc2c(c1)CC(CCN(C)C)(c1ccc(Cl)cc1)OC2=O` (stereo unspecified), the Efficacy in experiment [1] is 132%. For the same molecule, the EC50 at Urotensin-2 receptor is 724 nM.
For `COc1ccc2c(c1)CC(CCN(C)C)(c1ccc(Cl)cc1)OC2=O` (stereo unspecified), in that order: 165% and 955 nM.
For `CN(C)CCC1(c2cccc(-c3ccccc3)c2)Cc2ccccc2C(=O)O1` (stereo unspecified), in that order: 50% and 1410 nM.
Taken in the same sequence, the figures for `Cc1cc2c(cc1C)CC(CCN(C)C)(c1ccc3ccccc3c1)OC2` (stereo unspecified) were 49% and 263 nM.
Take `CN(C)CCC1(c2ccc(Br)cc2)Cc2ccccc2C(=O)O1` (stereo unspecified): the Efficacy in experiment [1] stood at 127%. The EC50 at Urotensin-2 receptor was 933 nM.
For the molecule `CN(C)CCC1(c2ccc(Cl)cc2)Cc2cc(-c3ccccc3)ccc2C(=O)O1` (stereo unspecified), the Efficacy result in experiment [1] is “inactive”. In experiment [2], the pEC50 entry is “inactive”.
As for `CC(C)N1C(=O)c2ccccc2CC1(CCN(C)C)c1ccc(Cl)cc1` (stereo unspecified), the Efficacy in experiment [1] stood at 145%. The EC50 on Urotensin-2 receptor was 2240 nM.
In the case of `C=CCN(CC=C)c1ccc(C2(CCN(C)C)Cc3ccccc3C(=O)O2)cc1` (stereo unspecified), in experiment [1], the Efficacy result is “inactive”. Further, the pEC50 entry in experiment [2] was “inactive”.

For orientation: EC50 means the concentration needed to bring the measured effect to its halfway point.
